Calls of active or inactive are those of the source. No cut-off for these calls is given here.
Experiments:
[1] = Selectivity index, ratio of CC50 for African green monkey Vero cells to EC50 for Chikungunya virus 899 infected in African green monkey Vero cells; assay type: toxicity, cell-based; settings: read-out: Ratio CC50/EC50
In short: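 Ratio of CC50 in uninfected Vero cells (MTS/PMS) to EC50 for inhibition of CHIKV 899-induced CPE in Vero cells, both from logarithmic interpolation.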

[2] = Cytotoxicity against African green monkey Vero cells assessed as reduction in metabolic activity by MTS/PMS based microscopic analysis; assay type: toxicity, cell-based; settings: chlorocebus sabaeus
In short: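 Uninfected Vero cells exposed to compound dilution series; overall metabolic activity measured by MTS/PMS, with microscopic checks of cell/monolayer morphology. CC50 = concentration reducing metabolic activity by 50%, by logarithmic interpolation.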

[3] = tested on: Chikungunya virus; test: Antiviral activity against Chikungunya virus 899 infected in African green monkey Vero cells assessed as inhibition of virus-induced cytopathogenic effect measured 5 days post infection by MTS/PMS based microscopic analysis; assay type: functional, cell-based; settings: Chikungunya virus, 899, Vero, 120 h
[4] = tested on: Chikungunya virus; test: Antiviral activity against Chikungunya virus 899 pseudoparticles infected in African green monkey BGM cells assessed as inhibition of pseudoparticles entry after 72 hrs by luciferase reporter gene assay; assay type: functional, cell-based; settings: Chikungunya virus, 899, BGM
In short: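 BGM cells at 2.5 × 10^4/well adhered overnight; serial compound dilutions added, then cells infected with lentiviral pseudoparticles bearing CHIKV glycoproteins and firefly luciferase reporter. After 72 h cells lysed and intracellular luciferase activity measured as entry read-out. Mean ± SD, ≥3 independent experiments.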

[5] = tested on: Chikungunya virus; test: Antiviral activity against Chikungunya virus 899 infected in African green monkey Vero A cells assessed as reduction in viral RNA level incubated for 48 hrs by qRT-PCR analysis; assay type: functional, cell-based; settings: for EC50: Chikungunya virus, 899, Vero
[6] = Cytotoxicity against African green monkey BGM cells; assay type: toxicity, cell-based; settings: chlorocebus aethiops
[7] = tested on: Sindbis virus; test: Antiviral activity against Sindbis virus infected in African green monkey Vero A cells assessed as inhibition of virus-induced cytopathogenic effect measured 5 days post infection by MTS/PMS based microscopic analysis; assay type: functional, cell-based; settings: 120 h
[8] = tested on: Semliki Forest virus; test: Antiviral activity against Semliki forest virus infected in African green monkey Vero A cells assessed as inhibition of virus-induced cytopathogenic effect measured 5 days post infection by MTS/PMS based microscopic analysis; assay type: functional, cell-based; settings: 120 h
[9] = tested on: Chikungunya virus; test: Antiviral activity against Chikungunya virus 899 infected in African green monkey Vero A cells assessed as reduction in infectious virus particle production incubated for 48 hrs by end-point titration assay; assay type: functional, cell-based; settings: for EC50: Chikungunya virus, 899, Vero
[10] = tested on: Chikungunya virus; test: Antiviral activity against Chikungunya virus 899 infected in African green monkey Vero A cells assessed as inhibition of viral replication at post entry step by measuring reduction in intracellular viral RNA treated 2 hrs post infection measured after 24 hrs by qRT-PCR analysis; assay type: functional
[11] = tested on: Chikungunya virus; test: Antiviral activity against Chikungunya virus 899 infected in African green monkey Vero A cells assessed as inhibition of viral replication by measuring reduction in intracellular viral RNA treated 2 hrs prior to infection measured after 24 hrs by qRT-PCR analysis; assay type: functional
[12] = tested on: Chikungunya virus; test: Antiviral activity against Chikungunya virus assessed as inhibition of virus replication by cell based assay; assay type: functional
[13] = tested on: Chikungunya virus; test: Antiviral activity against Chikungunya virus 899 infected in African green monkey Vero A cells assessed as inhibition of viral replication at post entry step by measuring reduction in intracellular viral RNA treated up to 6 hrs post infection measured after 24 hrs by qRT-PCR analysis; assay type: functional, cell-based

SMILES | selectivity ratio [1] | CC50 [2] [µM] | EC50 [3] [µM] | also measured
Cn1c(CSc2ccccc2C(F)(F)F)c(C(=O)OC(C)(C)C)c2cc(O)ccc21 | 4.1 | 19 | 3.4 | –
Cn1c(CSc2c(Cl)cccc2Cl)c(C(=O)OC(C)(C)C)c2cc(O)ccc21 | 2.7 | 7.8 | 2.9 | –
CN(C)Cc1c(O)ccc2c1c(C(=O)OC(C)(C)C)c(C[S+]([O-])c1c(Cl)cccc1Cl)n2C (centres undefined) | 2.2 | 9.2 | 4.1 | –
Cn1c(C[S+]([O-])c2c(Cl)cccc2Cl)c(C(=O)OC(C)(C)C)c2cc(O)ccc21 (centres undefined) | 7.6 | 151 | 20 | –
Cn1c(CSc2ccc(Cl)cc2)c(C(=O)OC(C)(C)C)c2cc(O)ccc21 | 3.2 | 15 | 4.8 | –
Cn1c(C[S+]([O-])c2ccc(F)cc2)c(C(=O)OC(C)(C)C)c2cc(O)ccc21 (centres undefined) | > 5.7 | > 100 | 17 | –
CN(C)Cc1c(O)ccc2c1c(C(=O)OC(C)(C)C)c(C[S+]([O-])c1ccccc1C(F)(F)F)n2C (centres undefined) | 3 | 66 | 22 | –
Cn1c(C[S+]([O-])c2ccccc2C(F)(F)F)c(C(=O)OC(C)(C)C)c2cc(CO)ccc21 (centres undefined) | > 14.6 | > 468 | 32 | EC50 [4]: 36 µM; EC50 [5]: 9 µM; CC50 [6]: > 60 µM; EC50 [7]: 96 µM; EC50 [8]: 128 µM; EC50 [9]: 10 µM
Cn1c(CSc2ccc(F)cc2)c(C(=O)OC(C)(C)C)c2cc(O)ccc21 | 3.2 | 11 | 4.5 | –
CCOC(=O)c1c(CSc2ccccc2)n(C)c2cc(Br)c(O)c(CN(C)C)c12 [UMIFENOVIR] | 4.6 | 161 | 35 | inhibition (INH) [10]: >50%; EC50 [4]: 4.4 µM; CC50 [6]: > 60 µM; inhibition (INH) [11]: >50%; EC50 [12]: < 10 µg/mL
Cn1c(CSc2c(Cl)cccc2Cl)c(C(=O)OC(C)(C)C)c2cc(O)c(Br)cc21 | 2.3 | 13 | 5.7 | –
Cn1c(C[S+]([O-])c2ccc(C(F)(F)F)cc2)c(C(=O)OC(C)(C)C)c2cc(O)ccc21 (centres undefined) | 1.9 | 24 | 13 | –
Cn1c(C[S+]([O-])c2ccccc2C(F)(F)F)c(C(=O)OC(C)(C)C)c2cc(O)ccc21 (centres undefined) | 22 | 156 | 6.5 | EC50 [4]: 27 µM; Activity [5]: Dose-dependent effect; EC50 [5]: 1 µM; CC50 [6]: 50 µM; EC50 [7]: 20 µM; inhibition [13]: Active; EC50 [8]: 33 µM; Activity [9]: Dose-dependent effect; EC50 [9]: 1 µM
Cn1c(C[S+]([O-])c2ccccc2C(F)(F)F)c(C(=O)OC(C)(C)C)c2cc(O)c(Br)cc21 (centres undefined) | 2.7 | 26 | 9.6 | –
CN(C)Cc1c(O)c(Br)cc2c1c(C(=O)OC(C)(C)C)c(CSc1c(Cl)cccc1Cl)n2C | – | 17 | ≥ 17 | –
CN(C)Cc1c(O)c(Br)cc2c1c(C(=O)OC(C)(C)C)c(C[S+]([O-])c1ccccc1C(F)(F)F)n2C (centres undefined) | 4.6 | 56 | 12 | –
Cn1c(C[S+]([O-])c2ccc(Cl)cc2)c(C(=O)OC(C)(C)C)c2cc(O)ccc21 (centres undefined) | 11 | 93 | 8.2 | –
Cn1c(CSc2ccccc2C(F)(F)F)c(C(=O)OC(C)(C)C)c2cc(O)c(Br)cc21 | 2.7 | 26 | 9.6 | –
Cn1c(CSc2ccc(C(F)(F)F)cc2)c(C(=O)OC(C)(C)C)c2cc(O)ccc21 | 3.1 | 11 | 3.6 | –
Cn1c(C[S+]([O-])c2c(Cl)cccc2Cl)c(C(=O)OC(C)(C)C)c2cc(CO)ccc21 (centres undefined) | 13.2 | 397 | 30 | –

Reference: ChEMBL document CHEMBL3868626, “Discovery of novel multi-target indole-based derivatives as potent and selective inhibitors of chikungunya virus replication” (Bioorg Med Chem, 2017)
